From ChEMBL document CHEMBL4251567 (Eur J Med Chem, 2018) come the findings set out here.

The target in test [1] is Histone deacetylase 3 (Homo sapiens) (UniProt O15379). The test is described as follows: Inhibition of HDAC3 in human HeLa-S3 cell lysates assessed as remaining activity at 5 uM preincubated for 15 mins followed by HDAC-Glo substrate addition measured after 30 to 40 mins by […] relative to control. An outline of the steps: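 Antibody-capture (ELISA-type) assay: HDAC antibody coated in carbonate/bicarbonate buffer pH 9.4, wells blocked with 5% milk in TBST. HeLa-S3 lysate added at 1 mg/mL for HDAC3, 1 h at 4 °C, then washed. Inhibitor in DMSO preincubated 15 min at RT in HDAC-Glo buffer. HDAC-Glo reagent added, luminescence read after 30-40 min. Concentrations are final. Background = no-antibody well; activity given as % of DMSO control.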

In test [2] the target is T1, Protein deacetylase HDAC6 (Homo sapiens) (UniProt Q9UBN7).
T1 sequence (whole entry): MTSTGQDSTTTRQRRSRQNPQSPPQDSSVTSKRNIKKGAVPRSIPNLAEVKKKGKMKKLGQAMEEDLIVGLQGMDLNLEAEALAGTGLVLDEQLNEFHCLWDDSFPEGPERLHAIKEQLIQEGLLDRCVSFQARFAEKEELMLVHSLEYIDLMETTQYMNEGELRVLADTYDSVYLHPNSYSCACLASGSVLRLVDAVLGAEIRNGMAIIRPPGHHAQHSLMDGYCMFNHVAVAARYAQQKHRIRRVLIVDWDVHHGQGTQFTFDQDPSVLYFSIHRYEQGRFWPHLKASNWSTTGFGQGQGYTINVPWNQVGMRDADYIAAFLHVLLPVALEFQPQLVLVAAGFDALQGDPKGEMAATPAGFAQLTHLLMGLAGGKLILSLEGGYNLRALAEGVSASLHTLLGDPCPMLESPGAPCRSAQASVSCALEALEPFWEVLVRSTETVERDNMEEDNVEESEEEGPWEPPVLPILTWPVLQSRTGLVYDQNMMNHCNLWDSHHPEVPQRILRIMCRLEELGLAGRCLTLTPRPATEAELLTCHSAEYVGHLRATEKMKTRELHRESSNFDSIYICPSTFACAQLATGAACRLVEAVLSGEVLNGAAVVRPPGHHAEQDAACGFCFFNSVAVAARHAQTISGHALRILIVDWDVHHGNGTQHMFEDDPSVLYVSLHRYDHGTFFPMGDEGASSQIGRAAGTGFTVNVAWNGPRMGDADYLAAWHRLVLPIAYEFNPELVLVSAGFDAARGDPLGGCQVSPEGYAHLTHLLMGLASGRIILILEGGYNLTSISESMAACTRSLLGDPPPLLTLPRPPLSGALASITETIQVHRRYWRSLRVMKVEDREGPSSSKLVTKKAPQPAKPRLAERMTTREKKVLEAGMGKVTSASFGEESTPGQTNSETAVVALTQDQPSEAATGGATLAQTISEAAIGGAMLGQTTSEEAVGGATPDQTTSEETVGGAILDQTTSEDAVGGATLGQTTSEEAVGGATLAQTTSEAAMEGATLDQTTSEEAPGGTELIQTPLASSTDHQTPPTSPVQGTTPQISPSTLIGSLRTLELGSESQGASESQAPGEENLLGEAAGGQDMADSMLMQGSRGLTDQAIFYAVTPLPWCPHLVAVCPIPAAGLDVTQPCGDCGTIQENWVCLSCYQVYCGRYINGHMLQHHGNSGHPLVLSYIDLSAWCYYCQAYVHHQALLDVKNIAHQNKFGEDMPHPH
Kind of test: Inhibition of HDAC6 in human U937 cells assessed as increase in acetyl-alpha-tubulin levels after 18 hrs by Western blot method. In kind it is cell-based. An outline of the steps:
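U937 cells (10^6/well in RPMI-1640 with 10% FCS) treated 18 h at 37 °C, 5% CO2 with inhibitor or DMSO (1% final). Lysates separated on 16% SDS-PAGE and blotted to PVDF. Probed with anti-acetyl-α-tubulin(Lys40) and anti-acetyl-H3(Lys9), GAPDH as load control; ECL detection. Blots representative of three trials.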

The target in test [3] is T2, Histone deacetylase (Homo sapiens) (UniProt Q13547+O15379+Q9UBN7+Q92769+Q9UQL6+Q8WUI4+Q9BY41+Q96DB2+P56524+Q9UKV0+Q969S8). Kind of test: Inhibition of HDAC in human HeLa-S3 cell lysates assessed as residual activity at 4.8 x 10^-5 M preincubated for 15 mins followed by HDAC-Glo substrate addition measured after 35 mins by […] relative to control. Type of test: protein assay.

The target of test [4] is T2, Histone deacetylase (Homo sapiens). Kind of test: Inhibition of HDAC in human HeLa-S3 cell lysates assessed as residual activity at 6 x 10^-6 M preincubated for 15 mins followed by HDAC-Glo substrate addition measured after 35 mins by […] relative to control. In kind it is protein assay. Put shortly: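 Lysate (1 μg total protein) in HDAC-Glo buffer was preincubated with inhibitor in DMSO for 15 min at room temperature. HDAC-Glo substrate/developer reagent was added and luminescence read after 35 min. Concentrations are final. Signal corrected for a no-lysate blank; % of DMSO control.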

Test [5] addresses Histone deacetylase 1 (Homo sapiens) (UniProt Q13547). Kind of test: Inhibition of HDAC1 in human HeLa-S3 cell lysates assessed as remaining activity at 8 x 10^-6 M preincubated for 15 mins followed by HDAC-Glo substrate addition measured after 30 to 40 mins by […] relative to control.
Test [6] shares this target. Kind of test: Inhibition of HDAC1 in human HeLa-S3 cell lysates assessed as remaining activity at 1.25 uM preincubated for 15 mins followed by HDAC-Glo substrate addition measured after 30 to 40 mins by […] relative to control. Put shortly: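 HDAC1 was captured from HeLa-S3 lysate (100 μg/mL) onto wells precoated with anti-HDAC1 antibody (10 μg/mL, carbonate buffer pH 9.4) and milk-blocked, 1 h at 4 °C, then washed. Inhibitor in DMSO was added in HDAC-Glo buffer for 15 min at room temperature. HDAC-Glo reagent was added and luminescence read after 30-40 min. Concentrations are final. No-antibody background subtracted; % of DMSO control.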

The target in test [7] is T1, Protein deacetylase HDAC6 (Homo sapiens). The test is described as follows: Inhibition of HDAC6 in human HeLa-S3 cell lysates assessed as remaining activity at 1.25 uM preincubated for 15 mins followed by HDAC-Glo substrate addition measured after 30 to 40 mins by […] relative to control. An outline of the steps:
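HDAC6 captured on an anti-HDAC6 antibody-coated plate (2 μg/mL, pH 9.4 carbonate buffer, milk-blocked). HeLa-S3 lysate loaded at 1 mg/mL, 1 h at 4 °C, then washed. 15 min RT preincubation with inhibitor in DMSO; HDAC-Glo reagent added, luminescence read at 30-40 min. Concentrations are final. Background = no-antibody well; values are % activity versus DMSO control.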

Each structure is given as a SMILES string.

Chain of Histone deacetylase 1 (Homo sapiens) (Q13547 whole entry): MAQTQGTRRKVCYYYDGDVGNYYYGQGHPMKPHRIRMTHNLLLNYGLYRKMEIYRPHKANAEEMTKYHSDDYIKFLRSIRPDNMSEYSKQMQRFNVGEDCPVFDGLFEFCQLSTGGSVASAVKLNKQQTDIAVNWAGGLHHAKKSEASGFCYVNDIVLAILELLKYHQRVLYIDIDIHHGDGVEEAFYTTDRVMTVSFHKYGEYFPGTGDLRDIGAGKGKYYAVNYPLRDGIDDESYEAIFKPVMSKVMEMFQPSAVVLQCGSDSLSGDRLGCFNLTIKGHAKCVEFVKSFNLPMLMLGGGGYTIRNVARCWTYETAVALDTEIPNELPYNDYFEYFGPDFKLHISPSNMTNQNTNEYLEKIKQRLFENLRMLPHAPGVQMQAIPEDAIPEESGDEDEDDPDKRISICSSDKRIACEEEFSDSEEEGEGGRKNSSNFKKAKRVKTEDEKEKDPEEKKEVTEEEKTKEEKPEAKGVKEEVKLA
Chain of Histone deacetylase 3 (Homo sapiens) (O15379 whole entry): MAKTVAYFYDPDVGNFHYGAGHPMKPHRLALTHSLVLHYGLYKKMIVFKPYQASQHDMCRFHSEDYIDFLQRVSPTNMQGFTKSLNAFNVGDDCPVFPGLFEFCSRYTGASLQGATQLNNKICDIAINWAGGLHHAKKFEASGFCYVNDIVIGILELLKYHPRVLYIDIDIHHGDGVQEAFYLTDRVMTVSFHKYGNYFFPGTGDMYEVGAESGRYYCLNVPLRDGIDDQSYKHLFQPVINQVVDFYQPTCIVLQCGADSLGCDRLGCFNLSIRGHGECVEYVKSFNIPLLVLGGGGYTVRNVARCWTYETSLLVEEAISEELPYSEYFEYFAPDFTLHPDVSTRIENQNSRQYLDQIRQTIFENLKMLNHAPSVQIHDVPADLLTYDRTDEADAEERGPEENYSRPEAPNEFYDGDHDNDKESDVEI

On to `O=C(CCC(CCCC(=O)Nc1ccccc1)Cc1ccccc1)NO` (racemic), for which, in test [1], the Activity is 90%. Further, the inhibition result in test [2] was “Dose-dependent effect”.

With `CCC(CCCC(=O)Nc1ccccc1)CCC(=O)NO` (configuration not stated), the Activity in test [3] amounted to 12%; in test [4] it was 82%; in test [5] it was 32%.

Take `CCCCCCC(CCCC(=O)Nc1ccccc1)CCC(=O)NO` (configuration not stated): the Activity in test [6] came out at 97%; in test [7] it was 21%.
